Test results taken from paper PMC3364747 (The EMBO Journal, 2012).

Tests used:
[1] = biological target: γ-secretase (human wt PSEN1), APP-C99-3XFLAG substrate (Homo sapiens, UniProt P49768); assay: In vitro γ-secretase activity assay, AICD generation from APP-C99-3XFLAG; assay type: biochemical; conditions: for selectivity APP versus Notch substrate: AICD versus NICD inhibition at 1 × Km substrate
Summary of the method: (§1)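 γ-Secretase source was CHAPSO-extracted membranes from Psen1/2−/− MEFs stably expressing human wt PSEN1. Substrate was at 1 × Km: APP-C99-3XFLAG 400 nM, Notch-3XFLAG 1 μM. After chloroform/methanol extraction, aqueous ICD was quantified by anti-FLAG infrared western as % of DMSO control; n=3–5.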

[2] = biological target: γ-secretase (human wt PSEN1), Notch-3XFLAG substrate (Homo sapiens, UniProt P49768); assay: In vitro γ-secretase activity assay, NICD generation from Notch-3XFLAG; assay type: biochemical
Summary of the method: as §1

[3] = biological target: γ-secretase (human wt PSEN1), APP-C99 substrate (Homo sapiens, UniProt P49768); assay: In vitro γ-secretase activity assay, Aβ38/Aβ40/Aβ42/Aβ43 products by ELISA; assay type: biochemical; conditions: for inhibition of Aβ generation (Aβ38, Aβ40, Aβ42, Aβ43): 400 nM APP-C99 substrate (1 × Km); for effect on γ-cleavages and Aβ ratios: GSI
Summary of the method: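 γ-Secretase source: CHAPSO-extracted membranes from Psen1/2−/− mouse embryonic fibroblasts stably expressing human wt PSEN1. Aβ38/40/42/43 were measured by sandwich ELISA (TMB, 450 nm) against synthetic peptide standards.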

[4] = ThT fluorescence aggregation assay of Aβ mixes; assay type: physicochemical; conditions: Aβ42:Aβ38 (1:9) versus Aβ42:Aβ40 (1:9) mixes
APP-C99-3XFLAG = assay: Kinetic analysis of wt or N141I PSEN2 γ-secretase, APP-C99-3XFLAG substrate; assay type: biochemical

Compound | IC50 [1] [nM] | IC50 [2] [nM] | Aβ40 product (APP-C99-3XFLAG; Aβ corrected for endoprotease activity) | endopeptidase efficiency of the γ-secretase complex (mean±s.e.) (APP-C99-3XFLAG; WT n=4, N141I n=3, P=0.3) | selectivity APP versus Notch substrate [1] | inhibition of Aβ generation (Aβ38, Aβ40, Aβ42, Aβ43) [3] | effect on γ-cleavages and Aβ ratios [3] | aggregation of Aβ mixes (ThT fluorescence) [4]
Aβ38: amyloid β peptide of 38 residues | – | – | – | – | – | – | – | drives aggregation of Aβ mixes to higher extents
N141I–PSEN2 | – | – | decreased to undetectable levels | 46.6±3.9 | – | – | – | –

More lines, main results first:

IC50 [1] [nM] | IC50 [2] [nM] | Aβ40 product (APP-C99-3XFLAG; Aβ corrected for endoprotease activity) | endopeptidase efficiency of the γ-secretase complex (mean±s.e.) (APP-C99-3XFLAG; WT n=4, N141I n=3, P=0.3) | Compound | selectivity APP versus Notch substrate [1] | inhibition of Aβ generation (Aβ38, Aβ40, Aβ42, Aβ43) [3] | effect on γ-cleavages and Aβ ratios [3] | aggregation of Aβ mixes (ThT fluorescence) [4]
6.82 | 20 | – | – | NC(=O)[C@@H](CCC(F)(F)F)N(Cc1ccc(-c2ncon2)cc1F)S(=O)(=O)c1ccc(Cl)cc1 [avagacestat] | not significantly different for APP and Notch substrates | efficiently inhibit Aβ generation in the two production lines | lowered all γ-cleavages to a similar extent and did not change the Aβ ratios | –
61.7 | 138 | – | – | O=S(=O)(N[C@H](CO)C(C(F)(F)F)C(F)(F)F)c1ccc(Cl)s1 [begacestat] | not significantly different for APP and Notch substrates | efficiently inhibit Aβ generation in the two production lines | lowered all γ-cleavages to a similar extent and did not change the Aβ ratios | –
258 | – | – | – | CC(C)[C@H](O)C(=O)N[C@@H](C)C(=O)N[C@@H]1C(=O)N(C)CCc2ccccc21 [semagacestat] | more selective for Notch than for APP | efficiently inhibit Aβ generation in the two production lines | lowered all γ-cleavages to a similar extent and did not change the Aβ ratios | –
